Measured values from ChEMBL document CHEMBL4038284, “Synthesis of novel quinoline-based 4,5-dihydro-1H-pyrazoles as potential anticancer, antifungal, antibacterial and antiprotozoal agents” (Eur J Med Chem, 2017).
Converted amounts (≈) assume the structure as drawn.

Tests used:
Candida albicans [1] = assay: Growth inhibition of Candida albicans ATCC 10231 at 15.62 ug/ml incubated for 48 hrs under dark condition by broth microdilution method relative to control; format: functional; settings: ATCC 10231, 48 h, read-out: GI
Summary of the method: (§1)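 CLSI M27-A3 broth microdilution in RPMI-1640, DMSO ≤1%. Inoculum 1-5 × 10^3 CFU/mL. Incubated 48 h at 30 °C, dark. % inhibition = 100 − (OD405 test − sterility control)/(OD405 growth control − sterility control), with growth and sterility control wells. Triplicate.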

Candida albicans [2] = assay: Growth inhibition of Candida albicans ATCC 10231 at 31.25 ug/ml incubated for 48 hrs under dark condition by broth microdilution method relative to control; format: functional; settings: ATCC 10231, 48 h, read-out: GI; summary of the method: as §1
Trypanosoma cruzi = assay: Antitrypanosomal activity against Trypanosoma cruzi Tulahuen intracellular amastigote harboring LacZ infected in human U937 cells after 72 hrs by CPRG/Nonidet reagent based spectrophotometric method; format: functional, cell-based; settings: U-937, 72 h
Summary of the method: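 U-937 cells at 2.5 × 10^5 cells/mL in RPMI-1640 with 10% serum and 0.1 µg/mL PMA were infected with β-galactosidase-transfected Tulahuen epimastigotes at 5 parasites per cell. Infected cells were exposed to 50, 12.5, 3.125 and 0.78 µg/mL for 72 h. CPRG (100 uM) and 0.1% Nonidet P-40 were added for 3 h, read at 570 nm. EC50 by Probit. Triplicate, at least two experiments; benznidazole as reference.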

Cryptococcus neoformans [3] = assay: Growth inhibition of Cryptococcus neoformans ATCC 32264 at 62.5 ug/ml incubated for 48 hrs under dark condition by broth microdilution method relative to control; format: functional; settings: ATCC 32264, 48 h, read-out: GI; summary of the method: as §1
Escherichia coli = assay: Antibacterial activity against Escherichia coli ATCC 25922 after 24 hrs by resazurin dye based microdilution assay; format: functional; settings: ATCC 25922, 24 h
Summary of the method: (§2)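 MIC taken as the lowest concentration giving visible inhibition and/or by resazurin (1 mg/mL). Gentamicin was the control. Run in duplicate, repeated at least three times.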

Leishmania panamensis = assay: Antileshmanial activity against EpiR/GFP fused Leishmania panamensis MHOM/CO/87/UA140 intracellular amastigotes infected in human […] cells after 72 hrs by flow cytometric method; format: functional, cell-based; settings: MHOM/CO/87/UA140, 72 h
Summary of the method: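 PMA-treated U-937 cells (3 × 10^5 cells/mL) infected with stationary-phase GFP L. panamensis promastigotes (15:1), 3 h at 34 °C, then washed. After 24 h, compounds added at 50, 12.5, 3.125 and 0.78 µg/mL for 72 h at 37 °C. EC50 by Probit; triplicate, two experiments.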

U-937 = assay: Cytotoxicity against human U937 cells after 72 hrs by MTT assay; format: cell-based; settings: u-937, 72 h
Summary of the method: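 Exponentially growing U-937 at 1 × 10^5 cells/mL in RPMI-1640 with 10% FBS were exposed to 200, 50, 12.5 and 3.125 µg/mL for 72 h at 37 °C, 5% CO2. MTT for 3 h, stopped with isopropanol/SDS, formazan read at 570 nm, blank-corrected. LC50 by Probit from % viability against untreated cells. Triplicate, at least two independent experiments.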

Candida albicans [4] = assay: Growth inhibition of Candida albicans ATCC 10231 at 125 ug/ml incubated for 48 hrs under dark condition by broth microdilution method relative to control; format: functional; settings: ATCC 10231, 48 h, read-out: GI; summary of the method: as §1
Staphylococcus aureus [5] = assay: Antibacterial activity against methicillin-sensitive Staphylococcus aureus ATCC 25923 after 24 hrs by resazurin dye based microdilution assay; format: functional; settings: ATCC 25923, 24 h; summary of the method: as §2
Cryptococcus neoformans [6] = assay: Growth inhibition of Cryptococcus neoformans ATCC 32264 at 125 ug/ml incubated for 48 hrs under dark condition by broth microdilution method relative to control; format: functional; settings: ATCC 32264, 48 h, read-out: GI; summary of the method: as §1
Cryptococcus neoformans [7] = assay: Growth inhibition of Cryptococcus neoformans ATCC 32264 at 15.62 ug/ml incubated for 48 hrs under dark condition by broth microdilution method relative to control; format: functional; settings: ATCC 32264, 48 h, read-out: GI; summary of the method: as §1
Candida albicans [8] = assay: Growth inhibition of Candida albicans ATCC 10231 at 3.4 ug/ml incubated for 48 hrs under dark condition by broth microdilution method relative to control; format: functional; settings: ATCC 10231, 48 h, read-out: GI
Plasmodium falciparum = assay: Antiplasmodial activity against chloroquine-sensitive Plasmodium falciparum 3D7 assessed as reduction in parasitic LDH activity after 48 hrs by Malstat reagent based […] method; format: functional; settings: 3D7, 48 h
Summary of the method: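 Unsynchronized P. falciparum 3D7 at 0.5% parasitemia and 1% hematocrit in RPMI with 3% Albumax II. Exposed to 100, 25, 6.25 and 1.56 µg/mL for 48 h at 37 °C under 90% N2/5% CO2/5% O2. After three freeze-thaw cycles, LDH measured with Malstat and NBT/PES, 1 h in the dark, read at 650 nm. IC50 by Probit; triplicate, ≥2 experiments.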

Staphylococcus aureus [9] = assay: Antibacterial activity against methicillin-resistant Staphylococcus aureus ATCC 43300 after 24 hrs by resazurin dye based microdilution assay; format: functional; settings: ATCC 43300, 24 h
Summary of the method: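 Broth microdilution in Mueller Hinton broth, inoculum 5 × 10^5 – 8 × 10^5. Compound stocks diluted in MHB with 5% DMSO and 0.1% Tween 80. Incubation 24 h at 35-37 °C. MIC is the lowest concentration with visible growth inhibition and/or by resazurin (1 mg/mL) read-out. Gentamicin as control. Run in duplicate, replicated at least three times.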

Neisseria gonorrhoeae = assay: Antibacterial activity against beta lactamase positive Neisseria gonorrhoeae ATCC 31426 by oxidase test; format: functional
Summary of the method: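 Agar dilution MIC on GC agar with 1% isovitalex containing increasing compound concentrations. Plates inoculated with about 1×10^4 CFU (5 µL). MIC is the lowest concentration that inhibited growth, with growth confirmed by oxidase test. Run in duplicate, repeated at least three times.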

Cryptococcus neoformans [10] = assay: Growth inhibition of Cryptococcus neoformans ATCC 32264 at 3.4 ug/ml incubated for 48 hrs under dark condition by broth microdilution method relative to control; format: functional; settings: ATCC 32264, 48 h, read-out: GI
Candida albicans [11] = assay: Growth inhibition of Candida albicans ATCC 10231 at 62.5 ug/ml incubated for 48 hrs under dark condition by broth microdilution method relative to control; format: functional; settings: ATCC 10231, 48 h, read-out: GI; summary of the method: as §1
Cryptococcus neoformans [12] = assay: Growth inhibition of Cryptococcus neoformans ATCC 32264 at 7.8 ug/ml incubated for 48 hrs under dark condition by broth microdilution method relative to control; format: functional; settings: ATCC 32264, 48 h, read-out: GI; summary of the method: as §1
Staphylococcus aureus [13] = assay: Antibacterial activity against vancomycin-intermediate Staphylococcus aureus after 24 hrs by resazurin dye based microdilution assay; format: functional; summary of the method: as §2
Cryptococcus neoformans [14] = assay: Growth inhibition of Cryptococcus neoformans ATCC 32264 at 250 ug/ml incubated for 48 hrs under dark condition by broth microdilution method relative to control; format: functional; settings: ATCC 32264, 48 h, read-out: GI; summary of the method: as §1
Pseudomonas aeruginosa = assay: Antibacterial activity against Pseudomonas aeruginosa ATCC 27853 after 24 hrs by resazurin dye based microdilution assay; format: functional; settings: ATCC 27853, 24 h; summary of the method: as §2
Candida albicans [15] = assay: Antifungal activity against Candida albicans ATCC 10231 incubated for 48 hrs under dark condition by broth microdilution method; format: functional; settings: ATCC 10231, 48 h
Summary of the method: (§3)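 CLSI M27-A3 broth microdilution in RPMI-1640, DMSO ≤1%, compounds at 250-0.98 µg/mL final. Inoculum 1-5 × 10^3 CFU/mL. Incubated 48 h at 30 °C in a moist dark chamber, read at OD405. MIC80 and MIC50 taken from % inhibition dose-response curves (mean ± SEM, triplicate). Amphotericin B was the positive control.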

Candida albicans [16] = assay: Growth inhibition of Candida albicans ATCC 10231 at 7.8 ug/ml incubated for 48 hrs under dark condition by broth microdilution method relative to control; format: functional; settings: ATCC 10231, 48 h, read-out: GI; summary of the method: as §1
Candida albicans [17] = assay: Growth inhibition of Candida albicans ATCC 10231 at 250 ug/ml incubated for 48 hrs under dark condition by broth microdilution method relative to control; format: functional; settings: ATCC 10231, 48 h, read-out: GI; summary of the method: as §1
Cryptococcus neoformans [18] = assay: Antifungal activity against Cryptococcus neoformans ATCC 32264 incubated for 48 hrs under dark condition by broth microdilution method; format: functional; settings: ATCC 32264, 48 h; summary of the method: as §3
Klebsiella pneumoniae [19] = assay: Antibacterial activity against carbapenemase positive Klebsiella pneumoniae BAA 1705 after 24 hrs by resazurin dye based microdilution assay; format: functional; settings: BAA 1705, 24 h; summary of the method: as §2
Cryptococcus neoformans [20] = assay: Growth inhibition of Cryptococcus neoformans ATCC 32264 at 31.25 ug/ml incubated for 48 hrs under dark condition by broth microdilution method relative to control; format: functional; settings: ATCC 32264, 48 h, read-out: GI; summary of the method: as §1
Klebsiella pneumoniae [21] = assay: Antibacterial activity against ESBL positive Klebsiella pneumoniae ATCC 700603 after 24 hrs by resazurin dye based microdilution assay; format: functional; settings: Klebsiella pneumoniae, 700603, 24 h; summary of the method: as §2

Compound | inhibition of growth at 15.62 µg/mL (Candida albicans [1]) | inhibition of growth at 31.25 µg/mL (Candida albicans [2]) | EC50 (Trypanosoma cruzi) | inhibition of growth at 62.5 µg/mL (Cryptococcus neoformans [3]) | MIC (Escherichia coli) | EC50 (Leishmania panamensis) | LC50 (U-937) | inhibition of growth at 125 µg/mL (Candida albicans [4]) | MIC (Staphylococcus aureus [5]) | inhibition of growth at 125 µg/mL (Cryptococcus neoformans [6]) | inhibition of growth at 15.62 µg/mL (Cryptococcus neoformans [7]) | inhibition of growth at 3.4 µg/mL (Candida albicans [8]) | EC50 (Plasmodium falciparum) | MIC (Staphylococcus aureus [9]) | MIC (Neisseria gonorrhoeae) | inhibition of growth at 3.4 µg/mL (Cryptococcus neoformans [10]) | inhibition of growth at 62.5 µg/mL (Candida albicans [11]) | inhibition of growth at 7.8 µg/mL (Cryptococcus neoformans [12]) | MIC (Staphylococcus aureus [13]) | inhibition of growth at 250 µg/mL (Cryptococcus neoformans [14]) | other results
O=CN1N=C(c2ccccc2)CC1c1cccc(Nc2ccnc3cc(Cl)ccc23)c1 (stereo not given) | 4.31% | 8.44% | > 0.6 µg/mL | 34.4% | > 1000 µg/mL | 1.72 µg/mL (≈ 4.03 µM) | 1.3 µg/mL (≈ 3.05 µM) | 16.9% | > 1000 µg/mL | 47.2% | 20.7% | 2.19% | 17.7 µg/mL (≈ 41.4 µM) | > 1000 µg/mL | > 1000 µg/mL | 7.63% | 10.1% | 11.2% | > 1000 µg/mL | 54.1% | MIC (Pseudomonas aeruginosa): > 1000 µg/mL; MIC50 (Candida albicans [15]): ≥ 250 µg/mL; MIC80 (Candida albicans [15]): ≥ 250 µg/mL; inhibition of growth at 7.8 µg/mL (Candida albicans [16]): 4.3%; inhibition of growth at 250 µg/mL (Candida albicans [17]): 29.9%; MIC50 (Cryptococcus neoformans [18]): 250 µg/mL (≈ 586 µM); MIC80 (Cryptococcus neoformans [18]): ≥ 250 µg/mL; MIC (Klebsiella pneumoniae [19]): > 1000 µg/mL; inhibition of growth at 31.25 µg/mL (Cryptococcus neoformans [20]): 29.7%; MIC (Klebsiella pneumoniae [21]): > 1000 µg/mL
Clc1cc(Cl)cc(N2N=C(c3ccc(Br)cc3)CC2c2cccc(Nc3ccnc4cc(Cl)ccc34)c2)c1 (stereo not given) | 1.92% | 2.07% | 28.3 µg/mL (≈ 45.4 µM) | 0% | > 1000 µg/mL | 2.77 µg/mL (≈ 4.45 µM) | > 200 µg/mL | 7.23% | > 1000 µg/mL | 0% | 0% | 0% | 14.4 µg/mL (≈ 23.1 µM) | > 1000 µg/mL | > 1000 µg/mL | 0% | 4.45% | 0% | > 1000 µg/mL | 13.3% | MIC (Pseudomonas aeruginosa): > 1000 µg/mL; MIC50 (Candida albicans [15]): ≥ 250 µg/mL; MIC80 (Candida albicans [15]): ≥ 250 µg/mL; inhibition of growth at 7.8 µg/mL (Candida albicans [16]): 1.43%; inhibition of growth at 250 µg/mL (Candida albicans [17]): 13.7%; MIC50 (Cryptococcus neoformans [18]): ≥ 250 µg/mL; MIC80 (Cryptococcus neoformans [18]): ≥ 250 µg/mL; MIC (Klebsiella pneumoniae [19]): > 1000 µg/mL; inhibition of growth at 31.25 µg/mL (Cryptococcus neoformans [20]): 0%; MIC (Klebsiella pneumoniae [21]): > 1000 µg/mL
